What was measured:
[1] = Half life in rat liver microsomes; format: ADME
[2] = Inhibition of butter milk Xanthine oxidase using xanthine as substrate preincubated for 3 mins by spectrophotometry
Method in brief: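 Buttermilk xanthine oxidase at 0.05 U/mL in 50 mM phosphate buffer with test compound; reaction started with 200 µM xanthine stock. Uric acid formation read at 293 nm, with linear Vmax over 5 min taken as initial velocity. Inhibition was calculated against the uninhibited rate, and IC50 was taken as the concentration giving 50% inhibition.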

[3] = Cytotoxicity against primary rat hepatocytes; format: cell-based, Hepatocyte
[4] = Cmax in Sprague-Dawley rat at 10 mg/kg, po; format: ADME, organism-based; parameters: dose 10 mg/kg, route oral; conditions: in vivo
Method in brief: (§1)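 Single oral dose of 10 mg/kg in Sprague-Dawley rats; plasma followed over 24 h; Cmax, Tmax, AUC, half-life and bioavailability derived from the plasma profile; n = 3.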

[5] = AUC (0 to last) in Sprague-Dawley rat at 10 mg/kg, po; format: ADME, organism-based; parameters: time 0 - last, dose 10 mg/kg, route oral; conditions: plasma; method in brief: as §1
[6] = Half life in Sprague-Dawley rat at 2 mg/kg, iv; format: ADME, organism-based; parameters: dose 2 mg/kg, route intravenous; conditions: in vivo
Method in brief: (§2)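 Single intravenous dose of 2 mg/kg in Sprague-Dawley rats; AUC, half-life, clearance and Vd derived from the plasma profile; n = 3.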

[7] = Tmax in Sprague-Dawley rat at 10 mg/kg, po; format: ADME, organism-based; parameters: dose 10 mg/kg, route oral; conditions: in vivo; method in brief: as §1
[8] = Clearance in Sprague-Dawley rat at 2 mg/kg, iv; format: ADME, organism-based; parameters: dose 2 mg/kg, route intravenous; conditions: in vivo; method in brief: as §2
Rattus norvegicus = assay: Inhibition of uric acid production in Sprague-Dawley rat at 10 mg/kg, po measured 1 hr post dose; format: functional
Method in brief: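 Male SD rats (about 200 g) received potassium oxonate 300 mg/kg i.p. in 0.8% carboxymethylcellulose. One hour later, compound at 10 mg/kg in PEG400/ethanol (2:1) was given orally, and blood was sampled 1 h after dosing. Plasma uric acid was scaled with the normal group as 100% and the oxonate control as 0% inhibition. ANOVA with Dunnett's post-test was used.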

[9] = Volume of distribution in Sprague-Dawley rat at 2 mg/kg, iv; format: ADME, organism-based; parameters: dose 2 mg/kg, route intravenous; conditions: in vivo; method in brief: as §2
[10] = AUC (0 to infinity) in Sprague-Dawley rat at 2 mg/kg, iv; format: ADME, organism-based; parameters: time infinity, dose 2 mg/kg, route intravenous; conditions: plasma; method in brief: as §2
[11] = AUC (0 to infinity) in Sprague-Dawley rat at 10 mg/kg, po; format: ADME, organism-based; parameters: time infinity, dose 10 mg/kg, route oral; conditions: plasma; method in brief: as §1
[12] = Half life in Sprague-Dawley rat at 10 mg/kg, po; format: ADME, organism-based; parameters: dose 10 mg/kg, route oral; conditions: in vivo; method in brief: as §1
[13] = Oral bioavailability in Sprague-Dawley rat at 10 mg/kg; format: ADME, organism-based; conditions: in vivo; method in brief: as §1
[14] = AUC (0 to last) in Sprague-Dawley rat at 2 mg/kg, iv; format: ADME, organism-based; parameters: dose 2 mg/kg, route intravenous, time 0 - last; conditions: plasma; method in brief: as §2
Plasma = assay: Plasma concentration in Sprague-Dawley rat at 10 mg/kg, po; format: ADME, organism-based; parameters: dose 10 mg/kg, route oral; conditions: in vivo
Method in brief: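 Oral dose of 10 mg/kg in Sprague-Dawley rats; plasma concentration measured 1 h after administration.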

| Structure (SMILES) | half-life [1] [h] | IC50 [2] [nM] | inhibition in vivo at 10 mg/kg (Rattus norvegicus) [%] | also measured |
| --- | --- | --- | --- | --- |
| Cc1nc(-c2ccc3c(ccn3CC(C)C)c2)sc1C(=O)O | 0.458 | 110 | – | – |
| Cc1nc(-c2ccc3c(c2)c(Cl)cn3CC(C)C)sc1C(=O)O | 0.103 | 5.7 | – | – |
| Cc1nc(-c2ccc3c(c2)c(Cl)cn3C(C)C)sc1C(=O)O | 1.6 | 7.3 | – | – |
| Cc1nc(-c2ccc3c(c2)c(Cl)c(C)n3CC(C)C)sc1C(=O)O | 0.11 | 16 | – | – |
| Cc1nc(-c2ccc3c(c2)c([N+](=O)[O-])cn3C(C)C)sc1C(=O)O | 1.32 | 4.2 | – | – |
| COCCn1cc([N+](=O)[O-])c2cc(-c3nc(C)c(C(=O)O)s3)ccc21 | – | 12 | – | – |
| Cc1nc(-c2ccc3c(c2)c(C#N)cn3CC(C)C)sc1C(=O)O | 1.76 | 5.5 | – | CC50 [3]: 82000 nM |
| CC(C)n1cc(C#N)c2cc(-c3ncc(C(=O)O)s3)ccc21 | – | 4.4 | – | Cmax [4]: 940 ng/mL; AUC(0-t) [5]: 5390 ng·h/mL |
| CC(C)n1cc(C#N)c2cc(-c3nc(C(F)(F)F)c(C(=O)O)s3)ccc21 | – | 895 | – | – |
| COc1nc(-c2ccc3c(c2)c(C#N)cn3C(C)C)sc1C(=O)O | – | 90 | – | – |
| Cc1nc(-c2ccc3c(c2)c(C#N)cn3C(C)C)sc1C(=O)O | – | 3.5 | 60 | CC50 [3]: 200000 nM; half-life [6]: 4.37 h; Tmax [7]: 6 h; clearance [8]: 2.69 mL/min/kg; Vd [9]: 0.635 L/kg; Cmax [4]: 3980 ng/mL; AUC(0-inf) [10]: 12500 ng·h/mL; AUC(0-inf) [11]: 52900 ng·h/mL; AUC(0-t) [5]: 47300 ng·h/mL; half-life [12]: 7.95 h; bioavailability [13]: 84.3%; AUC(0-t) [14]: 12400 ng·h/mL |
| Cc1nc(-c2ccc3c(c2)c(C#N)c(C)n3C(C)C)sc1C(=O)O | – | 10.7 | 8.6 | – |
| Cc1nc(-c2ccc3c(c2)c(C#N)cn3C(C)CF)sc1C(=O)O (configuration not stated) | – | 4.9 | 22.3 | – |
| Cc1nc(-c2ccc3c(c2)c(C#N)cn3C(C)CO)sc1C(=O)O (configuration not stated) | – | 3 | 8.5 | – |
| COCC(C)n1cc(C#N)c2cc(-c3nc(C)c(C(=O)O)s3)ccc21 (configuration not stated) | – | 9 | 14.1 | – |
| Cc1nc(-c2ccc3c(c2)c(C#N)cn3CCS(C)(=O)=O)sc1C(=O)O | – | 12.3 | 0 | Cp (Plasma): < 20 ng/mL |
| CC(=O)NCCn1cc(C#N)c2cc(-c3nc(C)c(C(=O)O)s3)ccc21 | – | 5.6 | 0 | Cp (Plasma): < 20 ng/mL |
| Cc1nc(-c2ccc3c(c2)c(C#N)cn3CCNS(C)(=O)=O)sc1C(=O)O | – | 6 | 0 | – |
| Cc1nc(-c2ccc3c(c2)c(C#N)cn3Cc2ccccc2)sc1C(=O)O | – | 3.9 | 10 | – |
| Cc1nc(-c2ccc3c(c2)c(C#N)cn3Cc2ccc(F)cc2F)sc1C(=O)O | – | 8.6 | 16 | – |
| Cc1nc(-c2ccc(OCC(C)C)c(C#N)c2)sc1C(=O)O [FEBUXOSTAT] | 2.9 | 3.1 | – | Cmax [4]: 16400 ng/mL; AUC(0-t) [5]: 61500 ng·h/mL |
